According to PubChem BioAssay AID504768 (Southern Research Specialized Biocontainment Screening …, 2011):
Active and inactive are the calls of the source.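 The calls were made as follows: active = phage lysis blocked by at least 50% at any tested concentration; inactive = the rest.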

Experiment: protection of E. coli UTI89 from K1F – UTI89 strain, C7 control, set 4, capsule biogenesis inhibitor project, confirmation (AID 504768)
Conditions: OD600, at 300 µM (top of the series)
How it was run: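 System: E. coli UTI89 K1 and kpsM mutant; Medium: LB, cultures diluted 1:100; Probe or stimulus: K1F phage, added after compound pre-incubation; Doses: DMSO at 1% final; Schedule: 1.25 h compound pre-incubation at 37 °C shaking, lysis read 3 h post-phage; Technique: OD600 absorbance; Repeats: four replicate wells per compound concentration.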

outcome, inactive:
O=C(Nc1nc2ccc(F)cc2s1)c1ccccn1
O=C(Nc1nc2c(F)cc(F)cc2s1)c1ccccc1
O=C(Nc1nc2ccccc2s1)c1ccncc1
O=C(Nc1nc2c(F)cccc2s1)c1ccccn1
O=C(Nc1nc2ccccc2s1)c1cccnc1
O=C(Nc1nc2c(F)cc(F)cc2s1)c1cccnc1
O=C(Nc1nc2c(Cl)cc(Cl)cc2s1)c1ccccn1
O=C(Nc1nc2c(F)cc(F)cc2s1)c1ccncc1
Cc1cc(C)c2nc(NC(=O)c3ccccn3)sc2c1
